Source: publication PMC4242102 (Investigational new drugs, 2013)

Key:
HUVEC = assay: Cytotoxicity assay; format: cell-based; conditions: Homo sapiens, 72 h, read-out: IC50 on cell viability
Procedure, shortened: (§1)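 Cells grown in 0.2% gelatin-coated flasks in RPMI 1640 with 20% human serum, 2 mM glutamine, penicillin/streptomycin. Seeded at 3,000 cells/well and allowed to adhere ≥3 h (37 °C, 5% CO2), then exposed to a range of test compound concentrations for 72 h. Viability measured by CCK-8 or MTT, relative to vehicle-only cultures. Triplicate wells, ≥3 independent experiments. Apparent IC50 (concentration giving 50% viability) taken from mean dose-response curves.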

2H11 endothelial cells = assay: Cytotoxicity assay; format: cell-based, murine; conditions: Mus musculus, Endothelial cell, 72 h, read-out: IC50 on cell viability
Procedure, shortened: (§2)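 Cells maintained on uncoated flasks in RPMI 1640 with 10% FBS and 1% penicillin/streptomycin; mycoplasma-checked. Seeded at 3,000 cells/well, allowed ≥3 h adherence (37 °C, 5% CO2), then treated 72 h with graded test compound concentrations. CCK-8 or MTT colorimetric viability, expressed against vehicle-treated cultures. Triplicate wells, at least three independent runs. Apparent IC50 (concentration giving 50% viability) read from mean dose-response curves.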

Fibroblasts = assay: Cytotoxicity assay; format: cell-based; conditions: Fibroblast, 72 h, read-out: IC50 on cell viability
Procedure, shortened: as §1

FSAII fibrosarcoma cells = assay: Cytotoxicity assay; format: cell-based, murine; conditions: Mus musculus, 72 h, read-out: IC50 on cell viability
Procedure, shortened: as §2

[1] = system: MA148 ovarian carcinoma cells; assay: Cytotoxicity assay; format: cell-based; conditions: Homo sapiens, Ovarian carcinoma cell, 72 h, read-out: IC50 on cell viability
Procedure, shortened: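 3,000 cells/well, left to adhere at least 3 h at 37 °C in 5% CO2, then exposed to various test compound concentrations for 72 h. Viability read colorimetrically (CCK-8 or MTT) as percentage of vehicle-only cultures. Each experiment in triplicate, repeated ≥3 times. Apparent IC50 (concentration for 50% viability) derived from averaged dose-response curves.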

[2] = system: A549 lung carcinoma cells; assay: Cytotoxicity assay; format: cell-based; conditions: Homo sapiens, A549, 72 h, read-out: IC50 on cell viability
Procedure, shortened: as §2

[3] = system: SCK mammary carcinoma cells; assay: Cytotoxicity assay; format: cell-based, murine; conditions: Mus musculus, 72 h, read-out: IC50 on cell viability
Procedure, shortened: as §2

B16F10 melanoma cells = assay: Cytotoxicity assay; format: cell-based, murine; conditions: Mus musculus, B16-F10, 72 h, read-out: IC50 on cell viability
Procedure, shortened: as §2

General toxicity = format: in vivo; conditions: 10 mg/kg IP BID, comparison study (Fig. 4b)

Compound: CN(C)CCNC(=O)COc1c2cccc1Cc1cccc(c1OCC(=O)NCCN(C)C)Cc1cccc(c1OCC(=O)NCCN(C)C)Cc1cccc(c1OCC(=O)NCCN(C)C)C2 [PTX008]
- IC50 (HUVEC): 3 µM
- IC50 (2H11 endothelial cells): > 100 µM
- IC50 (Fibroblasts): 35 µM
- IC50 (FSAII fibrosarcoma cells): > 20 µM
- IC50 [1]: 0.5 µM
- IC50 [2]: 2 µM
- IC50 [3]: 100 µM
- IC50 (B16F10 melanoma cells): 80 µM
- body weights of mice during treatment (General toxicity): remained constant
